# From PubChem BioAssay
# V-ATPase pH: yeast V-ATPase proton transport regulation by pHLuorin | S. cerevisiae, pHLuorin cytosolic pH fluorescence | response, % at 10 µM | 350,000 compounds, 0.37% hits; in the data active = response mostly above about 7.3%, no sharp cut-off; inactive = mostly below about 5.4%; note: actives read high
# NTR1 ag: NTR1 (human) agonism. P30989. NTR1-U2OS beta-arrestin-GFP spot imaging, agonist mode. activation, % at 20 µM. 330,000 compounds, 0.17% hits. AID 493036;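 active = activation at or above 40% of the spot to cytoplasm intensity ratio, with at least 20 cells analyzed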;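 note: 0% = DMSO without peptide and 100% = 100 nM NTR1 peptide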
# Target sequence (P30989 whole entry, looked up): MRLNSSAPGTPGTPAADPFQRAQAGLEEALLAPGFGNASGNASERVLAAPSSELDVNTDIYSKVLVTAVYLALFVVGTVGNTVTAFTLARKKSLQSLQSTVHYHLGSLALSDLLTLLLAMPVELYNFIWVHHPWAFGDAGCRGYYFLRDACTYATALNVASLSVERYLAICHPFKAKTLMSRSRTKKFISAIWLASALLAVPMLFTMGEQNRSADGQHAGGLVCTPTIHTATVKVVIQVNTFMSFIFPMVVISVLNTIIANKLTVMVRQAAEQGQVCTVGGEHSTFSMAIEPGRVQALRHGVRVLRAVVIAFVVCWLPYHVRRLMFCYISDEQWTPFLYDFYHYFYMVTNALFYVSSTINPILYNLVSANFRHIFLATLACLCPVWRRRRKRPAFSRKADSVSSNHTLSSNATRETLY
# beta cell repl: MIN6 beta-cell proliferation induction | 330,000 compounds, 0.29% hits | proliferation, % at 10 µM | MIN6 cells proliferation, ATPlite luminescence, 48 h; cells starved in 0.2% serum; 100% = growth in 10% serum;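 active = compounds whose signal lies at least 3.5 SD above the mean of all wells on their plate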;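 note: 0% = DMSO-treated cells in low-serum medium and 100% = 10% serum control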
# Arrestin-AP2 inh: blocks beta-arrestin peptide binding to AP2 adaptin; FITC-arrestin peptide / GST-AP2 beads, flow cytometry; AP2 beta2 appendage carries R879A mutation; inhibition, % at 10 µM; 340,000 compounds, 0.31% hits; AID 504490;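 active = inhibition above a set limit, near 3 SD of compounds lacking own fluorescence, cut at about 54% in these data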;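 note: plate controls were DMSO wells for no effect and 5 µM unlabelled arrestin peptide for full effect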
#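 Material – AP2 appendage R879A on GSH beads · Buffer or medium – PBS with 0.05% Tween 20 and 0.1% BSA · Probe or stimulus – fluorescein-tagged arrestin peptide at 50 nM final · Incubation – compound with beads 12 min RT, then probe 1 h RT · Detection – high-throughput flow cytometry of beads, ex 488, em 535 nm · Evaluation – percent response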
# T cell HTS: modulates CD8 T cell binding to vesicles. AID 2052. response (vesicle binding), % at 7 µM. 330,000 compounds, 0.068% hits. 2C CD8+ T cell-vesicle binding, flow cytometry; stronger effect = lower value;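 active = response, share of CD8 T cells binding vesicles, and their 90th percentile fluorescence all below set limits, cut at about 80% in these data, passing the limit was not always enough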;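 note: values below 100% mean blocked vesicle binding to the CD8+ T cells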
#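 Assay system – 2C mouse CD8+ T cells · Also added – QL9-loaded Drosophila micro-vesicles · Timing – Cell–vesicle co-incubation 1.5 h at 37 °C, staining 20 min on ice · Signal – flow cytometry of vesicle-bound cells · Measure – percent CD8+ FL2 mean versus row control · Controls – Peptide-free naked vesicles (low) and QL9 vesicles with 0.7% DMSO vehicle (high)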
# XiGFP reactiv: reactivates the inactive X chromosome in mouse fibroblasts. XiGFP mouse fibroblasts, % GFP-positive cells imaging, 3 d; cells co-treated with 5-aza-dC sensitizer; scaled so ellipticine positive control = 100%. 360,000 compounds, 0.055% hits. activation, % at 7.58 µM;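 active = mean normalized replicate activation at least 10% and every replicate at or above 10%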;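 note: 0% = median of on-plate neutral control wells and 100% = ellipticine 6 µM median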
#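 Material: SV40-immortalized XiGFP fibroblast cells, line 68-5-11 | Buffer or medium: DMEM containing 5-aza-dC | Dosing: One concentration, pinned | Times: 3 d treatment, 15 min room-temperature fixation | Controls: Ellipticine 6 µM positive control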
# Arr AP2 CP1: inhibitors of human beta-arrestin and AP2 interaction; shares compounds with Arrestin-AP2 inh; GST-AP2 beads, FITC arrestin peptide binding, flow cytometry; GST-fused beta2-adaptin appendage, R879A mutant; inhibition, % at 10 µM; 1,300 compounds, 2% hits; AID 504908;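 active = inhibition above a set limit, roughly 3 SD of non-fluorescent compound noise, cut at about 38% in these data; inactive = inhibition at or below that limit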;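 note: loss of bead fluorescence from 50 nM FITC arrestin peptide bound to appendage; 0% = negative control wells and 100% = excess unlabelled arrestin peptide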
# GST GSH counter: GST-GSH bead binding interference, counter-screen | shares compounds with Arrestin-AP2 inh | GST-fluorescein binding to GSH beads, fluorescence | inhibition, % at 10 µM | 1,300 compounds, 2% hits;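 active = inhibition above 50%, about 3 SD of the inhibition seen with non-fluorescent compounds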;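 note: fluorescein maleimide labelled GST captured on 4 micron glutathione beads; higher means more loss of bead fluorescence from quenching or blocked binding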
# Active calls of the source: *; i = inactive; · = no result shown. Hits are enriched below; roughly 0.89% of the tested compounds scored in any of these assays.
SMILES,V-ATPase pH,NTR1 ag,beta cell repl,Arrestin-AP2 inh,T cell HTS,XiGFP reactiv,Arr AP2 CP1,GST GSH counter
Cc1ccc(C(=O)COC(=O)CCN2C(=O)C3C4C=CC(C5CC45)C3C2=O)cc1 (centres undefined),1.9,1.3,0.1,57.1*,954.0,0.0,2.2,-0.9
COc1cc(Cl)c(C)cc1NC(=O)COC(=O)c1ccc(CN2CCCC2=O)cc1,-1.5,1.1,-3.4,65.2*,439.8,0.5,-0.8,1.3
COc1ccc(S(=O)(=O)NCC2CCCN(Cc3cccc(C(C)=O)c3)C2)cc1 (centres undefined),2.7,0.7,-2.3,61.8*,387.1,0.1,4.7,-0.9
COc1ccc(/C=C/C(=O)OCC(=O)NC2CCCC(C)C2C)c(OC)c1 (centres undefined),-1.1,-1.1,-5.0,64.0*,171.1,0.0,2.7,-6.0
O=C(NC1CC2CCCC(C1)N2C(=S)NCCc1ccccc1)C1CC1 (centres undefined),0.4,-0.5,-0.1,55.8*,365.6,0.0,-2.2,-3.2
COc1cc2c(cc1OC)C(c1ccc(-c3ccc(Cl)cc3Cl)o1)=NCC2,10.2,9.1,-5.3,1.8,i,·,·,·
O=C1NC[C@H](CC2CCCCC2)N(CCc2cccc3ccccc23)C1=O,·,·,·,·,·,-0.2,·,·
Cc1cc(OCC(O)CN2C(C)CCCC2C)ccc1C(C)C (centres undefined),1.3,1.4,0.1,54.3*,263.0,0.0,0.8,-3.2
Cc1c(NS(=O)(=O)c2cccc(C(=O)NCc3ccco3)c2)c(=O)n(-c2ccccc2)n1C,0.9,·,·,95.0*,·,-0.1,5.6,-9.2
NC(=O)C1CCN(C2=C(Cl)C(=O)c3ccccc3C2=O)CC1,2.9,-0.1,-5.7,54.2*,228.6,·,51.3*,-0.2
CC(/C=C\C=C\c1ccccc1)=N\NC(=O)c1cncc(Br)c1,4.7,3.6,-4.2,92.5*,154.6,0.0,4.5,7.5
COc1ccccc1C(=O)NCCC(=O)N1CCN(C(C)=O)CC1,-1.6,-1.7,-1.1,61.0*,415.2,0.2,8.9,-2.4
Cc1cc(C(=O)CCl)c(C)n1-c1cccc([N+](=O)[O-])c1,-1.6,4.2,-6.2,62.2*,579.0,0.0,8.7,0.7
COc1ccc(NC(=O)N2CCC3(CC2)CN(CC2CC2)[C@@H](CO)c2c3c3ccc(OC)cc3n2C)cc1,·,·,·,·,·,0.2,·,·
CCOC(=O)C1=CC[C@H]2c3c(c4ccc(OC)cc4n3C)C(=O)C1N2S(=O)(=O)c1ccc(C)cc1,4.1,0.4,5.5,58.3*,407.1,0.0,12.3,-3.7
C[C@H]1CN([C@@H](C)CO)C(=O)c2cc(NC(=O)Nc3ccccc3)ccc2O[C@H]1CN(C)Cc1ccc(Cl)c(Cl)c1,·,·,·,·,·,0.5,·,·
CNCCCOc1cccc(Oc2ccccc2)c1,1.1,0.1,-4.7,-10.4,232.7,0.0,·,·
COc1ccc(-c2cc(C(=O)OCC(=O)NC3CC3)c3ccccc3n2)cc1,0.3,-2.1,-4.5,4.2,592.5,0.0,·,·
C#Cc1cccc(NC(=O)Cc2cccs2)c1,-2.7,0.0,-2.1,56.3*,172.7,0.0,2.8,-8.4
Cc1cc(C)cc(NC(=O)C(=O)NCC2CCCN2S(=O)(=O)c2cccs2)c1 (centres undefined),0.2,1.0,0.3,69.4*,284.0,0.0,2.1,-7.6
CCOC(=O)C1=C(COC(=O)Cc2c(F)cccc2Cl)NC(=O)NC1C (centres undefined),0.4,0.9,-2.5,3.6,347.6,0.2,10.0,-10.0
O=S(=O)(CCc1nc2ccccc2o1)c1ccc(Cl)c(Cl)c1,·,-2.0,-4.5,90.9*,483.1,·,-10.1,-3.7
COc1ccc(-c2nnn(CC(=O)Nc3ccc4c(c3)OCCO4)n2)cc1OC,-3.1,-0.7,-0.6,60.4*,170.2,·,11.0,2.7
C[C@@H]1CN([C@@H](C)CO)C(=O)c2cccc(NS(=O)(=O)c3ccc(F)cc3)c2O[C@H]1CN(C)C(=O)Nc1cccc2ccccc12,·,·,·,·,·,0.1,·,·
COc1cccc(CN(C)C(=O)C2CCC(=O)N(Cc3cccc(F)c3)C2)c1 (centres undefined),-3.1,-0.8,1.8,41.7,265.2,0.0,-1.9,-1.2
SMILES,V-ATPase pH,NTR1 ag,beta cell repl,Arrestin-AP2 inh,T cell HTS,XiGFP reactiv,Arr AP2 CP1,GST GSH counter
CCOc1ccccc1NC(=O)c1ccc2ccccc2c1,0.3,1.6,-0.3,11.3,i,0.4,·,·
O=S(=O)(N[C@H]1CC[C@H](CCn2cc(C3(O)CCCC3)nn2)O[C@@H]1CO)c1ccc(F)cc1,·,·,·,·,·,-0.6,·,·
CCN(CC)CCCOC(=O)C1(c2ccccc2)CCCC1,-1.0,-0.1,1.5,22.1,189.1,·,·,·
CCCNC(=O)Nc1ccc2c(c1)OC[C@@H](C)N(C(=O)c1ccccc1F)C[C@@H](C)[C@@H](OC)CN(C)C2=O,·,·,·,·,·,-0.3,·,·
COCCNc1nc2ccccc2nc1NS(=O)(=O)c1ccc(C)cc1C,-0.4,1.1,0.6,104.7*,588.0,·,-7.6,-8.1
COc1ccc2cc(-c3cc(C(=O)OCC(=O)NC4CCS(=O)(=O)C4)c4ccccc4n3)ccc2c1 (centres undefined),-3.2,·,·,105.9*,328.9,0.3,59.8*,188.1*
O=C(c1cnn2c(C(F)(F)F)cc(-c3ccccc3)nc12)N1CCCc2ccccc21,2.3,1.8,-3.9,-9.7,180.8,·,-8.2,-4.5
COc1ccc(NC(=O)CSc2cccc3cccnc23)c(OC)c1,0.2,2.9,0.0,7.3,208.8,0.1,·,·
CC(C)C(NC(=O)c1ccc(Cl)cc1)C(=O)NC1=NCCS1 (centres undefined),-5.0,0.2,0.1,-6.4,476.7,·,·,·
O=C(CCCCCNC(=O)c1ccccc1)N/N=C/c1ccc(O)cc1O,7.9,-0.3,-0.6,59.8*,232.7,·,-3.7,5.0
N#Cc1ccc(NC(=O)CCc2nc3ccccc3s2)cc1,-2.2,1.2,0.0,4.9,470.5,0.1,·,·
Cc1cccc(NC(=S)N(Cc2ccc(Cl)cc2)Cc2ccc(C(=O)O)cc2)c1,-1.6,-0.2,-2.1,55.8*,295.1,-1.2,3.3,-3.7
CC(=O)/C(=N\Nc1ccccc1)Sc1nnc(-c2ccccc2)n1-c1ccccc1,-1.1,11.2,1.1,91.2*,239.3,0.0,8.2,4.8
COCC(=O)Nc1ccc2c(c1)OC[C@H](C)N(Cc1cccc(F)c1)C[C@H](C)[C@H](OC)CN(C)C2=O,·,·,·,·,·,0.2,·,·
O=[N+]([O-])c1ccc(-n2nnnc2CN2CCOCC2)cc1,0.7,2.0,-0.8,-7.9,177.9,0.0,·,·
N=c1c(C(=O)NC2CCCCC2)cc2c(=O)n3ccccc3nc2n1Cc1ccco1,3.3,29.9,-6.2,23.1,276.3,0.3,·,·
